# Assays:
# thermolysin = thermolysin (Bacillus thermoproteolyticus, UniProt P00800)
# [1] = Micelle size in water by TEM and DLS; assay type: physicochemical
# Outline: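 Test material was a linear-brush diblock copolymer (PMMA block plus a peptide-acrylamide/DMA brush block), self-assembled into micelles in water. Particle diameter was measured by TEM imaging, and hydrodynamic diameter by DLS. TEM images were also taken after thermolysin treatment (thermolysin cleaves the Gly–Leu amide bond of the peptide side chains).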
# Chain of thermolysin (P00800 233-548, species assumed): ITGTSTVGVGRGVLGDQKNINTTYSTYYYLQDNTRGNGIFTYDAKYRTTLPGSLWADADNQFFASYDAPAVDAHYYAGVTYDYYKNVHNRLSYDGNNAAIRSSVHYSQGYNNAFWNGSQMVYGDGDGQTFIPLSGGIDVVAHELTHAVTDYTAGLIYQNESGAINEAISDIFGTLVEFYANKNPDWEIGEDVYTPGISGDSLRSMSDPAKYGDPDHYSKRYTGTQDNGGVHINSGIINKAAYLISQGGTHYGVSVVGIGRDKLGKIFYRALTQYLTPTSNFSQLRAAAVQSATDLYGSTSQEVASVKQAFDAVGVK
substance,measurement,setting,value
PMMA90-b-poly(PepAm21-co-DMA63) [P8],morphology change of micelles upon treatment with thermolysin,"thermolysin; TEM and DLS, spherical micelles before treatment",underwent a phase transition into a worm-like phase
same,change of particle diameter with deactivated thermolysin,"thermolysin; same cleavage conditions, thermolysin pretreated with ethylenediaminetetraacetic acid, DLS",no change in diameter
same,hydrodynamic diameter (DLS),"[1]; micelles in water, dynamic light scattering",28 nm
same,micelle diameter (TEM),"[1]; spherical micelles assembled in water, transmission electron microscope",24 nm
